Laboratory results as given in ChEMBL document CHEMBL1149773, “Synthesis, determination of the lipophilicity, anticancer and antimicrobial properties of some fused 1,2,4-triazole derivatives” (Eur J Med Chem, 2008).
Values after ≈ are worked out from the molar mass of the structure shown. Values belong to the molecule of their own block, whether it stands above or below them.

How the values were obtained:
[1] = Antiproliferative activity against human skin fibroblast assessed as cell viability at 50 uM by MTT assay; format: cell-based; conditions: human skin fibroblasts, read-out: Activity
Method in brief: (§1)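 MTT viability assay on primary human skin fibroblasts grown in DMEM with 10% FBS and penicillin/streptomycin. Compounds were dissolved in DMSO and given at 1, 50 or 100 µM for 24 h. Cells were washed in HEPES-buffered medium (pH 7.4) and then given MTT 0.5 mg mL⁻¹ for 45 min at 37 °C. Formazan was dissolved in DMSO and read at 570 nm. Viability is % of control; three independent measurements.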

[2] = Lipophilicity, log kw in acetonitrile aqueous system at pH 3.5; format: physicochemical
Method in brief: (§2)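 RP-HPLC on an octadecyl silica column (150 × 4.6 mm, 5 µm) at 22 ± 1 °C, flow 1.0 mL min⁻¹, UV detection at 254 nm. Mobile phase was methanol, acetonitrile or dioxane with water and 0.01 M phosphate buffer pH 3.5 containing 0.05 M DEA. log k_W was extrapolated to pure water by regression.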

[3] = Lipophilicity, log kw in dioxane aqueous system at pH 3.5; format: physicochemical; conditions: buffer; method in brief: as §2
[4] = Antiproliferative activity against human skin fibroblast assessed as cell viability at 1 uM by MTT assay; format: cell-based; conditions: human skin fibroblasts, read-out: Activity
Method in brief: (§3)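 Log-phase cells, kept in supplemented RPMI 1640 (HSF in DMEM/10% FBS) at 37 °C, 5% CO2, were exposed 24 h to 1, 50 or 100 µM compound from DMSO. They were washed, given 0.5 mg/mL MTT in HEPES buffer pH 7.4 for 45 min at 37 °C, and formazan was dissolved in DMSO and read at 570 nm. Values are % viability versus control from three independent measurements.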

[5] = Lipophilicity, log kw in methanol aqueous system at pH 3.5; format: physicochemical; method in brief: as §2
[6] = test system: HeLa; experiment: Antiproliferative activity against human HeLa cells assessed as cell viability at 100 uM by MTT assay; format: functional; conditions: read-out: Activity; method in brief: as §3
[7] = Antiproliferative activity against human skin fibroblast assessed as cell viability at 100 uM by MTT assay; format: cell-based; conditions: human skin fibroblasts, read-out: Activity; method in brief: as §1
[8] = Antiproliferative activity against human RPMI cells assessed as cell viability at 50 uM by MTT assay; format: functional; conditions: read-out: Activity; method in brief: as §3
[9] = test system: HeLa; experiment: Antiproliferative activity against human HeLa cells assessed as cell viability at 1 uM by MTT assay; format: functional; conditions: read-out: Activity; method in brief: as §3
[10] = Antiproliferative activity against human RPMI cells assessed as cell viability at 1 uM by MTT assay; format: functional; conditions: read-out: Activity; method in brief: as §3
[11] = test system: HeLa; experiment: Antiproliferative activity against human HeLa cells assessed as cell viability at 50 uM by MTT assay; format: functional; conditions: read-out: Activity; method in brief: as §3
[12] = Antiproliferative activity against human RPMI cells assessed as cell viability at 100 uM by MTT assay; format: functional; conditions: read-out: Activity; method in brief: as §3
[13] = test system: Proteus vulgaris; experiment: Antimicrobial activity against Proteus vulgaris at 200 ug/mL by disc-diffusion method; format: functional; conditions: read-out: IZ
Method in brief: (§4)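 Kirby–Bauer disc diffusion: 5 mm paper discs soaked in compound solution in DMSO (100 or 200 µg/mL; reference drugs 200 µg/mL) and laid on inoculated Mueller-Hinton agar (bacteria) or Sabouraud agar (C. albicans, Aspergillus). DMSO discs were the control. Plates ran 24 h at 35 °C. Inhibition zone diameter was scored 0–10 mm R, 11–16 mm I, 17–25 mm S; triplicate.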

[14] = test system: Candida albicans; experiment: Antimicrobial activity against Candida albicans ATCC 10231 at 200 ug/mL by disc-diffusion method; format: functional; conditions: read-out: IZ; method in brief: as §4
[15] = test system: Staphylococcus aureus; experiment: Antimicrobial activity against Staphylococcus aureus ATCC 25923 after 24 hrs by microdilution assay; format: functional; conditions: ATCC 25923, 24 h
[16] = test system: Klebsiella pneumoniae; experiment: Antimicrobial activity against Klebsiella pneumoniae at 200 ug/mL by disc-diffusion method; format: functional; conditions: read-out: IZ; method in brief: as §4
[17] = test system: Klebsiella aerogenes; experiment: Antimicrobial activity against Enterobacter aerogenes at 100 ug/mL by disc-diffusion method; format: functional; conditions: read-out: IZ; method in brief: as §4
[18] = test system: Aspergillus sp.; experiment: Antimicrobial activity against Aspergillus sp. at 100 ug/mL by disc-diffusion method; format: functional; conditions: read-out: IZ; method in brief: as §4
[19] = test system: Staphylococcus aureus; experiment: Antimicrobial activity against Staphylococcus aureus ATCC 25923 at 200 ug/mL by disc-diffusion method; format: functional; conditions: read-out: IZ; method in brief: as §4
[20] = test system: Escherichia coli; experiment: Antimicrobial activity against Escherichia coli ATCC 25922 at 100 ug/mL by disc-diffusion method; format: functional; conditions: read-out: IZ; method in brief: as §4
[21] = test system: Streptococcus pyogenes; experiment: Antimicrobial activity against Streptococcus pyogenes at 200 ug/mL by disc-diffusion method; format: functional; conditions: read-out: IZ; method in brief: as §4
[22] = test system: Streptococcus agalactiae; experiment: Antimicrobial activity against Streptococcus agalactiae at 200 ug/mL by disc-diffusion method; format: functional; conditions: read-out: IZ; method in brief: as §4
[23] = test system: Aspergillus sp.; experiment: Antimicrobial activity against Aspergillus sp. at 200 ug/mL by disc-diffusion method; format: functional; conditions: read-out: IZ; method in brief: as §4
[24] = test system: Streptococcus pyogenes; experiment: Antimicrobial activity against Streptococcus pyogenes at 100 ug/mL by disc-diffusion method; format: functional; conditions: read-out: IZ; method in brief: as §4
[25] = test system: Staphylococcus epidermidis; experiment: Antimicrobial activity against Staphylococcus epidermidis at 200 ug/mL by disc-diffusion method; format: functional; conditions: read-out: IZ; method in brief: as §4
[26] = test system: Staphylococcus aureus; experiment: Antimicrobial activity against Staphylococcus aureus ATCC 25923 at 100 ug/mL by disc-diffusion method; format: functional; conditions: read-out: IZ; method in brief: as §4
[27] = test system: Candida albicans; experiment: Antimicrobial activity against Candida albicans ATCC 10231 at 100 ug/mL by disc-diffusion method; format: functional; conditions: read-out: IZ; method in brief: as §4
[28] = test system: Pseudomonas aeruginosa; experiment: Antimicrobial activity against Pseudomonas aeruginosa ATCC 27853 at 200 ug/mL by disc-diffusion method; format: functional; conditions: read-out: IZ; method in brief: as §4
[29] = test system: Klebsiella aerogenes; experiment: Antimicrobial activity against Enterobacter aerogenes at 200 ug/mL by disc-diffusion method; format: functional; conditions: read-out: IZ; method in brief: as §4
[30] = test system: Escherichia coli; experiment: Antimicrobial activity against Escherichia coli ATCC 25922 at 200 ug/mL by disc-diffusion method; format: functional; conditions: read-out: IZ; method in brief: as §4
[31] = test system: Proteus vulgaris; experiment: Antimicrobial activity against Proteus vulgaris at 100 ug/mL by disc-diffusion method; format: functional; conditions: read-out: IZ; method in brief: as §4
[32] = test system: Pseudomonas aeruginosa; experiment: Antimicrobial activity against Pseudomonas aeruginosa ATCC 27853 at 100 ug/mL by disc-diffusion method; format: functional; conditions: read-out: IZ; method in brief: as §4
[33] = test system: Streptococcus agalactiae; experiment: Antimicrobial activity against Streptococcus agalactiae at 100 ug/mL by disc-diffusion method; format: functional; conditions: read-out: IZ; method in brief: as §4
[34] = test system: Klebsiella pneumoniae; experiment: Antimicrobial activity against Klebsiella pneumoniae at 100 ug/mL by disc-diffusion method; format: functional; conditions: read-out: IZ; method in brief: as §4
[35] = test system: Staphylococcus epidermidis; experiment: Antimicrobial activity against Staphylococcus epidermidis at 100 ug/mL by disc-diffusion method; format: functional; conditions: read-out: IZ; method in brief: as §4
[36] = test system: Pseudomonas aeruginosa; experiment: Antimicrobial activity against Pseudomonas aeruginosa ATCC 27853 after 24 hrs by microdilution assay; format: functional; conditions: ATCC 27853, 24 h

logKw [2]: 3.04
logKw [3]: 3.55
logKw [5]: 4.27
Compound: Cc1ccc(N2CCn3c(COc4ccc(Cl)cc4)nnc32)cc1
viability at 50 µM [1]: 68.4%
viability at 1 µM [4]: 88.1%
viability at 100 µM [6]: 77.9%
viability at 100 µM [7]: 64.7%
viability at 50 µM [8]: 39.5%
viability at 1 µM [9]: 89%
viability at 1 µM [10]: 104%
viability at 50 µM [11]: 78.3%
viability at 100 µM [12]: 39.9%

logKw [2]: 1
logKw [3]: 1.1
MIC [15]: 44 µM (≈ 15.6 µg/mL)
logKw [5]: 1.58
Compound: Cc1ccc(N2CCn3c(COc4ccc(Cl)cc4C)nnc32)cc1
zone of inhibition at 200 µg/mL [13]: 0 mm
zone of inhibition at 200 µg/mL [14]: 0 mm
viability at 50 µM [1]: 56.9%
zone of inhibition at 200 µg/mL [16]: 0 mm
viability at 1 µM [4]: 74.9%
zone of inhibition at 100 µg/mL [17]: 0 mm
zone of inhibition at 100 µg/mL [18]: 0 mm
zone of inhibition at 200 µg/mL [19]: 17 mm
zone of inhibition at 100 µg/mL [20]: 0 mm
zone of inhibition at 200 µg/mL [21]: 0 mm
zone of inhibition at 200 µg/mL [22]: 0 mm
zone of inhibition at 200 µg/mL [23]: 0 mm
viability at 100 µM [6]: 75.6%
zone of inhibition at 100 µg/mL [24]: 0 mm
viability at 100 µM [7]: 62.1%
zone of inhibition at 200 µg/mL [25]: 17 mm
viability at 50 µM [8]: 27.7%
zone of inhibition at 100 µg/mL [26]: 11 mm
zone of inhibition at 100 µg/mL [27]: 0 mm
zone of inhibition at 200 µg/mL [28]: 0 mm
viability at 1 µM [9]: 95.1%
zone of inhibition at 200 µg/mL [29]: 0 mm
zone of inhibition at 200 µg/mL [30]: 0 mm
zone of inhibition at 100 µg/mL [31]: 0 mm
zone of inhibition at 100 µg/mL [32]: 0 mm
viability at 1 µM [10]: 85.5%
zone of inhibition at 100 µg/mL [33]: 0 mm
viability at 50 µM [11]: 75.2%
zone of inhibition at 100 µg/mL [34]: 0 mm
viability at 100 µM [12]: 25.4%
zone of inhibition at 100 µg/mL [35]: 11 mm

logKw [2]: 2.7
logKw [3]: 1.89
logKw [5]: 2.19
Compound: Clc1ccc(N2CCn3cnnc32)cc1
viability at 50 µM [1]: 90.9%
viability at 1 µM [4]: 101%
viability at 100 µM [6]: 68.4%
viability at 100 µM [7]: 90.7%
viability at 50 µM [8]: 96.9%
viability at 1 µM [9]: 77.9%
viability at 1 µM [10]: 104%
viability at 50 µM [11]: 67.6%
viability at 100 µM [12]: 87.5%

MIC [15]: 12.4 µM (≈ 4.01 µg/mL)
MIC [36]: > 387 µM
Compound: O=C(N[C@H](CO)[C@H](O)c1ccc([N+](=O)[O-])cc1)C(Cl)Cl [CHLORAMPHENICOL]
